Measured values: ChEMBL document CHEMBL1127837, “6,9-Bis[(aminoalkyl)amino]benzo[g]isoquinoline-5,10-diones. A novel class of chromophore-modified antitumor anthracene-9,10-diones: synthesis and antitumor evaluations” (J Med Chem, 1994)
≈ marks a conversion by molar mass, not a printed value. Where “and” joins values, the source holds several entries; their conditions need not be identical. Equal values may be shown once.

How the values were obtained:
L1210 = assay: Tested in vitro for inhibitory activity against L1210 murine leukemia; assay type: functional, cell-based; settings: Mus musculus
Summary of the method: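 L1210 suspension cells grown in McCoy's 5A with 10% horse serum, 10% CO2, 37 °C. Drug dissolved in water and added to 10^5 cells/tube at final 0.01, 0.1, 1 and 10 µg/mL.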

LoVo = assay: Tested in vitro for cytotoxic activity against Human colon Adenocarcinoma sensitive cell line (LoVo); assay type: functional, cell-based
Summary of the method: (§1)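 LoVo and doxorubicin-resistant LoVo/Dx colon cells grown in Ham's F12 with 10% fetal calf serum, glutamine, vitamins and Hepes at 37 °C. 2.5 × 10^5 cells/mL plated and preincubated 24 h, then exposed to drug for 144 h. MTT read-out at 570 nm. IC50 (µg/mL) derived; resistance index = IC50 resistant / IC50 sensitive line.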

P388 = assay: Tested for antitumor activity against P388 murine leukemia; assay type: functional, Mus musculus
Summary of the method: (§2)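 P388 cells kept by serial ip passage (10^5 cells) in DBA2 male mice. CD2F1 mice inoculated iv with 10^6 cells on day 0. Drug given iv on days 1, 4 and 7. Daily observation for toxicity and survival over 60 days. Median survival time per group, expressed as %T/C = MST treated/MST control × 100.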

[1] = (§3) The compound was tested for antitumor activity against P388 murine leukemia by measuring maximum tolerated dose; assay type: ADME, organism-based; settings: mouse, in vivo; read-out: LD10
Summary of the method: (§4)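 CD2F1 mice were given 10^6 P388 cells iv, followed by iv treatment on days 1, 4 and 7 after transplantation. Mice were observed daily for toxicity and survival for 60 days. The value is the maximum tolerated dose, taken as LD10, or else the maximum dose administered.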

LoVo/DX (Homo sapiens) = assay: Tested in vitro for cytotoxic activity against Doxorubicin resistant Human colon Adenocarcinoma cell line
[2] = Resistance index is the ratio of IC50 of resistant cell line/IC50 of sensitive cell line; assay type: functional; summary of the method: as §1
Mus musculus [3] = assay: The compound was tested for antitumor activity against P388 murine leukemia at 60 (mg/kg/day) dose; 15/16 toxic deaths/total no of mice; assay type: ADME, organism-based; settings: in vivo
Mus musculus [4] = assay: The compound was tested for antitumor activity against P388 murine leukemia at 22 (mg/kg/day) dose; assay type: functional; summary of the method: as §2
Mus musculus [5] = assay: The compound was tested for antitumor activity against P388 murine leukemia at 18 (mg/kg/day) dose; 1/40 toxic deaths/total no of mice; assay type: ADME, organism-based; settings: in vivo
Mus musculus [6] = assay: The compound was tested for antitumor activity against P388 murine leukemia at 40 (mg/kg/day) dose; 25/37 toxic deaths/total no of mice; assay type: ADME, organism-based; settings: in vivo
Mus musculus [7] = assay: The compound was tested for antitumor activity against P388 murine leukemia at 27 (mg/kg/day) dose; assay type: functional; summary of the method: as §2
Mus musculus [8] = assay: The compound was tested for antitumor activity against P388 murine leukemia at 8 (mg/kg/day) dose; assay type: functional; summary of the method: as §2
Mus musculus [9] = assay: The compound was tested for antitumor activity against P388 murine leukemia at 27 (mg/kg/day) dose;7/55 toxic deaths/total no of mice; assay type: ADME, organism-based; settings: in vivo
Mus musculus [10] = assay: The compound was tested for antitumor activity against P388 murine leukemia at 12(mg/kg/day) dose; 0/16 toxic deaths/total no of mice; settings: in vivo
Mus musculus [11] = assay: The compound was tested for antitumor activity against P388 murine leukemia at 22 (mg/kg/day) dose; 1/8 toxic deaths/total no of mice; assay type: ADME, organism-based; settings: in vivo
Mus musculus [12] = species: Mus musculus; assay: as §3; assay type: ADME, organism-based; settings: in vivo; summary of the method: as §4
Mus musculus [13] = assay: The compound was tested for antitumor activity against P388 murine leukemia at 40 (mg/kg/day) dose; assay type: functional; summary of the method: as §2
Mus musculus [14] = assay: The compound was tested for antitumor activity against P388 murine leukemia at 18 (mg/kg/day) dose; assay type: functional; summary of the method: as §2
Mus musculus [15] = assay: The compound was tested for antitumor activity against P388 murine leukemia at 12 (mg/kg/day) dose; assay type: functional; summary of the method: as §2
Mus musculus [16] = assay: The compound was tested for antitumor activity against P388 murine leukemia at 8(mg/kg/day) dose; 0/8 toxic deaths/total no of mice; assay type: ADME, organism-based; settings: in vivo
Mus musculus [17] = assay: The compound was tested for antitumor activity against P388 murine leukemia at 60 (mg/kg/day) dose; assay type: functional; summary of the method: as §2
Mus musculus [18] = assay: The compound was tested for antitumor activity against P388 murine leukemia at 9 (mg/kg/day) dose; assay type: functional; summary of the method: as §2
Mus musculus [19] = assay: The compound was tested for antitumor activity against P388 murine leukemia at 7.5 (mg/kg/day) dose; 0/16 -no. of toxic deaths/no. of mice; assay type: ADME, organism-based; settings: in vivo
Mus musculus [20] = assay: The compound was tested for antitumor activity against P388 murine leukemia at 6 (mg/kg/day) dose; 0/15 -no. of toxic deaths/no. of mice; assay type: ADME, organism-based; settings: in vivo
Mus musculus [21] = assay: The compound was tested for antitumor activity against P388 murine leukemia at 9 (mg/kg/day) dose; 3/8 -no. of toxic deaths/no. of mice; assay type: ADME, organism-based; settings: in vivo
Mus musculus [22] = assay: The compound was tested for antitumor activity against P388 murine leukemia at 6 (mg/kg/day) dose; assay type: functional; summary of the method: as §2
Mus musculus [23] = assay: The compound was tested for antitumor activity against P388 murine leukemia at 3 (mg/kg/day) dose; 12/132 -no. of toxic deaths/no. of mice; assay type: ADME, organism-based; settings: in vivo
Mus musculus [24] = assay: The compound was tested for antitumor activity against P388 murine leukemia at 4 (mg/kg/day) dose; 43/48 -no. of toxic deaths/no. of mice; assay type: ADME, organism-based; settings: in vivo
Mus musculus [25] = assay: The compound was tested for antitumor activity against P388 murine leukemia at 2 (mg/kg/day) dose; 0/82 -no. of toxic deaths/no. of mice; assay type: ADME, organism-based; settings: in vivo
Mus musculus [26] = species: Mus musculus; assay: The compound was tested for antitumor activity against P388 murine leukemia by measuring median survival time of treated mice/median survival time of control x 100; assay type: functional

Structure (SMILES)	IC50 (L1210) [µg/mL]	IC50 (LoVo) [µg/mL]	T/C (P388)	MTD [1] [mg/kg/day]	IC50 (LoVo/DX (Homo sapiens)) [µg/mL]	Ratio [2]	other results
CCN(CC)CCNc1ccc(NCCN(CC)CC)c2c1C(=O)c1ccncc1C2=O	0.06 (≈ 0.137 µM)	0.29 (≈ 0.663 µM)	122%	60	0.69 (≈ 1.58 µM)	2.4	
CC(=O)NCCNc1ccc(NCCNC(C)=O)c2c1C(=O)c1ccncc1C2=O	> 10						
CCNCCNc1ccc(NCCNCC)c2c1C(=O)c1ccncc1C2=O	0.01 (≈ 0.0262 µM)						
CN(C)CCNc1ccc(NCCN(C)C)c2c1C(=O)c1ccncc1C2=O	0.006 (≈ 0.0157 µM)	0.076 (≈ 0.199 µM)			0.13 (≈ 0.341 µM)	1.7	
O=C1c2ccncc2C(=O)c2c(NCCN3CCCC3)ccc(NCCN3CCCC3)c21	0.09 (≈ 0.208 µM)	0.5 (≈ 1.15 µM)	100%	60	0.7 (≈ 1.61 µM)	1.4	
O=C1c2ccncc2C(=O)c2c(NCCN3CCOCC3)ccc(NCCN3CCOCC3)c21	1.1 (≈ 2.36 µM)	5.32 (≈ 11.4 µM)	122%	60	2.3 (≈ 4.94 µM)	0.4	
Cl.NCCNc1ccc(NCCN)c2c1C(=O)c1ccncc1C2=O	0.01						Toxic deaths (Mus musculus [3]): 15; T/C (Mus musculus [4]): 250%; Toxic deaths (Mus musculus [5]): 1; Toxic deaths (Mus musculus [6]): 25; T/C (Mus musculus [7]): 230%; T/C (Mus musculus [8]): 162%; Toxic deaths (Mus musculus [9]): 7; Toxic deaths (Mus musculus [10]): 0; Toxic deaths (Mus musculus [11]): 1; maximum tolerated dose (Mus musculus [12]): 27 mg/kg/day; T/C (Mus musculus [13]): 128%; T/C (Mus musculus [14]): 206%; T/C (Mus musculus [15]): 194%; Toxic deaths (Mus musculus [16]): 0; T/C (Mus musculus [17]): 36%
CNCCNc1ccc(NCCNC)c2c1C(=O)c1ccncc1C2=O.Cl		0.08	189%	8	2.9	36	
O=C1c2ccccc2C(=O)c2c(NCCNCCO)ccc(NCCNCCO)c21 [AMETANTRONE]	0.03 (≈ 0.0727 µM)	0.4 (≈ 0.97 µM)	127%	58	34.7 (≈ 84.1 µM)	87	
COc1cccc2c1C(=O)c1c(O)c3c(c(O)c1C2=O)C[C@@](O)(C(=O)CO)C[C@@H]3O[C@H]1C[C@H](N)[C@H](O)[C@H](C)O1 [DOXORUBICIN]		0.03 (≈ 0.0552 µM)	181%	7.5	4 (≈ 7.36 µM)	133	T/C (Mus musculus [18]): 222%; Toxic deaths (Mus musculus [19]): 0; Toxic deaths (Mus musculus [20]): 0; Toxic deaths (Mus musculus [21]): 3; T/C (Mus musculus [22]): 175%
O=C1c2c(O)ccc(O)c2C(=O)c2c(NCCNCCO)ccc(NCCNCCO)c21 [MITOXANTRONE]	0.009 (≈ 0.0202 µM)	0.009 (≈ 0.0202 µM)	172% and 138%	3	0.25 (≈ 0.562 µM)	28	Toxic deaths (Mus musculus [23]): 12; Toxic deaths (Mus musculus [24]): 43; Toxic deaths (Mus musculus [25]): 0; LD10 (Mus musculus [12]): 2 mg/kg/day and 4 mg/kg/day; T/C (Mus musculus [26]): 196%
NCCNc1ccc(NCCN)c2c1C(=O)c1ccncc1C2=O [PIXANTRONE]		0.24 (≈ 0.738 µM)			7.2 (≈ 22.1 µM)	30	
